{"source": "paper PMC10917149", "about": "(European journal of medicinal chemistry, 2023)", "key": {"CB1R and CB2R": {"tested_on": "CB1R and CB2R", "assay": "Competition for [3H]CP55940 binding in HEK293 cell membranes", "parameters": "species or system human", "details": "HEK293 cell membranes without heterologous CB1R/CB2R"}, "AI-sensitive GPCRs [1]": {"tested_on": "AI-sensitive GPCRs", "assay": "Competition for [3H]WIN55212-2 binding in HEK293 cell membranes", "parameters": "species or system human", "method_in_brief": "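P2 membrane fractions were prepared from independent HEK293 cultures, which lack CB1R and CB2R. Membranes were incubated with [³H]WIN55212-2 and increasing concentrations of test compound, and specific binding was measured by filtration. Nonspecific binding was defined with 1 μM unlabelled WIN55212-2.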"}, "human CB1R": {"molecular_target": "human CB1R (Homo sapiens, UniProt P21554)", "sequence (P21554 whole entry)": "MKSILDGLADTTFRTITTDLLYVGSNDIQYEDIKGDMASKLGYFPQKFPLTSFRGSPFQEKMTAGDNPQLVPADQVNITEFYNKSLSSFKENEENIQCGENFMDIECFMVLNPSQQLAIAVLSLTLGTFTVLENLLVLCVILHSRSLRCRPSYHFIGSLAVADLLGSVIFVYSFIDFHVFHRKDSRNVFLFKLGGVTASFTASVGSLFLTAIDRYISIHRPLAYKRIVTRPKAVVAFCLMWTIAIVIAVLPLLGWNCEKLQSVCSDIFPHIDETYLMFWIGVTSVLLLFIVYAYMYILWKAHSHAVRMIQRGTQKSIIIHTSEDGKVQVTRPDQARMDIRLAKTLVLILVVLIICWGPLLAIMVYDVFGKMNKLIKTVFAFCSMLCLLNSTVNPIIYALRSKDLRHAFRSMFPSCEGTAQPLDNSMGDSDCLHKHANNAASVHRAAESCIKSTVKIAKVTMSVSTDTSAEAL", "assay": "CB1R internalization in HEK293 cells stably expressing HA-tagged CB1R", "format": "cell-based", "details": "AI compounds tested at 3 μM", "method_in_brief": "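Human CB1R carrying an HA tag was expressed in cultured HEK293 cells. Test compound was applied at 3 μM, with CP55940 at 1 μM as the positive control. Internalization was read as % of vehicle control. Data are mean ± SEM of 3–5 independent experiments, compared by one-way ANOVA with Bonferroni post-test.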"}, "human CB2R": {"molecular_target": "human CB2R (Homo sapiens, UniProt P34972)", "sequence (P34972 whole entry)": "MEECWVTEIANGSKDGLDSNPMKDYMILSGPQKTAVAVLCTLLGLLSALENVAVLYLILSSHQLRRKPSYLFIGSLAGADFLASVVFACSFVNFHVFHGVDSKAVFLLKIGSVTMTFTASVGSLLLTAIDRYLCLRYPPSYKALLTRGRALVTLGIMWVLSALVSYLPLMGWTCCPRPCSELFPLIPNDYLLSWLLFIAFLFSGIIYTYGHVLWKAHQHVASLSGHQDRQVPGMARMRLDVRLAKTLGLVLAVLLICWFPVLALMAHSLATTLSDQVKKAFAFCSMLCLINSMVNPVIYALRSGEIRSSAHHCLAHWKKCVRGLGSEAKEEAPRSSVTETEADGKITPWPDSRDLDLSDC", "assay": "CB2R internalization in HEK293 cells stably expressing HA-tagged CB2R", "format": "cell-based", "details": "AI compounds tested at 3 μM", "method_in_brief": "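HA-tagged human CB2R was expressed heterologously in cultured HEK293 cells. Test compound was given at 3 μM, with or without the CB2R antagonist AM630 at 1 μM; CP55940 at 1 μM served as the positive control. Internalization was expressed as % of vehicle control. Mean ± SEM of 3–5 independent experiments; one-way ANOVA with Bonferroni post-test.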"}, "mouse CB2R": {"tested_on": "mouse CB2R", "details": "cited from earlier work"}, "AI-sensitive GPCRs [2]": {"tested_on": "AI-sensitive GPCRs", "assay": "[35S]GTPγS binding in HEK293 cell membranes", "format": "biochemical, human", "details": "for [35S]GTPγS response after pertussis toxin: PTX 100 ng/ml pretreatment of HEK293 cells for 20 h"}, "[3]": {"details": "read-out: KiHigh (AIHigh binding sites), high affinity site"}}, "note": "pKi: −log10 of the molar value. Entries after “also recorded” stand apart in the source; their conditions may differ. Like-named read-outs stand apart in the source and are kept apart here.", "data": [{"compound": "CCCCCCC(C)(C)c1ccc([C@@H]2C[C@H](O)CC[C@H]2CCCO)c(O)c1", "note": "[CP55940]", "values": [{"measurement": "competition for [3H]CP55940 binding (in words)", "setting": "CB1R and CB2R", "result": "failed to compete"}]}, {"compound": "Cc1ccc(C(=O)c2c(C)n(CCN3CCOCC3)c3ccccc23)c2ccccc12", "note": "[Compound 2]", "values": [{"measurement": "manner of competition for [3H]WIN55212-2 binding (biphasic / monophasic)", "setting": "AI-sensitive GPCRs [1]", "result": "biphasic"}, {"measurement": "pKi", "setting": "AI-sensitive GPCRs [1]; [3]", "result": 9.10}, {"measurement": "CB1R internalization (in words)", "setting": "human CB1R", "result": "retained significant activity; also recorded: stimulate significant CB1R internalization"}, {"measurement": "CB2R internalization (in words)", "setting": "human CB2R", "result": "stimulated significant CB2R internalization; also recorded: activate"}, {"measurement": "activation of mouse CB2R measured by receptor internalization", "setting": "mouse CB2R", "result": "do not activate"}]}, {"compound": "Cc1ccc(C(=O)c2c3n(c4ccccc24)CCCC3)c2ccccc12", "note": "[Compound 4]", "values": [{"measurement": "manner of competition for [3H]WIN55212-2 binding (biphasic / monophasic)", "setting": "AI-sensitive GPCRs [1]", "result": "biphasic"}, {"measurement": "CB1R internalization (in words)", "setting": "human CB1R", "result": "retained significant activity; also recorded: stimulate significant CB1R internalization"}, {"measurement": "CB2R internalization (in words)", "setting": "human CB2R", "result": "stimulated significant CB2R internalization; also recorded: activate"}, {"measurement": "activation of mouse CB2R measured by receptor internalization", "setting": "mouse CB2R", "result": "do not activate"}]}, {"compound": "Cc1ccc(C(=O)c2c(C)n(CC(F)(F)F)c3ccccc23)c2ccccc12", "note": "[Compound 5]", "values": [{"measurement": "CB1R internalization (in words)", "setting": "human CB1R", "result": "inactive"}, {"measurement": "CB2R internalization (in words)", "setting": "human CB2R", "result": "stimulated significant CB2R internalization; also recorded: activate"}, {"measurement": "activation of mouse CB2R measured by receptor internalization", "setting": "mouse CB2R", "result": "do not activate"}]}, {"compound": "COc1ccc2c(c1)c(C(=O)c1ccc(C)c3ccccc13)c(C)n2CCN1CCOCC1", "note": "[Compound 7]", "values": [{"measurement": "competition for [3H]WIN55212-2 binding (in words)", "setting": "AI-sensitive GPCRs [1]", "result": "inactive; also recorded: loss of binding"}]}, {"compound": "COc1ccc2c(C(=O)c3ccc(C)c4ccccc34)c(C)n(CCN3CCOCC3)c2c1", "note": "[Compound 8]", "values": [{"measurement": "stimulation of [35S]GTPγS binding (in words)", "setting": "AI-sensitive GPCRs [2]", "result": "increase"}]}, {"compound": "Cc1ccc(C(=O)c2c(C)n(CCN3CCOCC3)c3ccc(Cl)cc23)c2ccccc12", "note": "[Compound 9]", "values": [{"measurement": "manner of competition for [3H]WIN55212-2 binding (biphasic / monophasic)", "setting": "AI-sensitive GPCRs [1]", "result": "biphasic"}, {"measurement": "pKi", "setting": "AI-sensitive GPCRs [1]; [3]", "result": 8.00}, {"measurement": "pKi", "setting": "AI-sensitive GPCRs [1]; read-out: KiLow (AILow binding sites), low affinity site", "result": 5.64}]}, {"compound": "Cc1ccc(C(=O)c2c(C)n(CCN3CCOCC3)c3cc(Cl)ccc23)c2ccccc12", "note": "[Compound 10]", "values": [{"measurement": "KiLow (AILow binding sites)", "setting": "AI-sensitive GPCRs [1]; low affinity site", "result": "undetectable"}, {"measurement": "stimulation of [35S]GTPγS binding (in words)", "setting": "AI-sensitive GPCRs [2]", "result": "increase"}, {"measurement": "[35S]GTPγS response after pertussis toxin", "setting": "AI-sensitive GPCRs [2]", "result": "pertussis toxin-sensitive"}]}, {"compound": "Cc1ccc(C(=O)c2c(C)n(CCN3CCOCC3)c3cc(Cl)cc(Cl)c23)c2ccccc12", "note": "[Compound 11]", "values": [{"measurement": "competition for [3H]WIN55212-2 binding (in words)", "setting": "AI-sensitive GPCRs [1]", "result": "inactive"}, {"measurement": "binding at 1 μM", "setting": "AI-sensitive GPCRs [1]; at 1 μM", "result": "no measurable binding"}]}, {"compound": "Cc1ccc(C(=O)c2c(C)n(CCN3CCOCC3)c3ncccc23)c2ccccc12", "note": "[Compound 12]", "values": [{"measurement": "enhanced activity at AIHigh versus AILow", "setting": "AI-sensitive GPCRs [1]", "result": "~ 1000 fold"}, {"measurement": "manner of competition for [3H]WIN55212-2 binding (biphasic / monophasic)", "setting": "AI-sensitive GPCRs [1]", "result": "biphasic"}, {"measurement": "pKi", "setting": "AI-sensitive GPCRs [1]; [3]", "result": 9.40}, {"measurement": "stimulation of [35S]GTPγS binding (in words)", "setting": "AI-sensitive GPCRs [2]", "result": "increase"}, {"measurement": "[35S]GTPγS response after pertussis toxin", "setting": "AI-sensitive GPCRs [2]", "result": "pertussis toxin-sensitive"}, {"measurement": "CB1R internalization (in words)", "setting": "human CB1R", "result": "retained significant activity; also recorded: stimulate significant CB1R internalization"}, {"measurement": "CB2R internalization (in words)", "setting": "human CB2R", "result": "stimulated significant CB2R internalization; also recorded: activate"}, {"measurement": "activation of mouse CB2R measured by receptor internalization", "setting": "mouse CB2R", "result": "do not activate"}]}, {"compound": "Cc1ccc(C(=O)c2c(C)n(CCN3CCOCC3)c3cnccc23)c2ccccc12", "note": "[Compound 13]", "values": [{"measurement": "manner of competition for [3H]WIN55212-2 binding (biphasic / monophasic)", "setting": "AI-sensitive GPCRs [1]", "result": "biphasic"}, {"measurement": "pKi", "setting": "AI-sensitive GPCRs [1]; [3]", "result": 8.24}]}, {"compound": "CCn1c(C)c(C(=O)c2ccc(OC)cc2)c2ccccc21", "note": "[Compound 14]", "values": [{"measurement": "competition for [3H]WIN55212-2 binding (in words)", "setting": "AI-sensitive GPCRs [1]", "result": "inactive"}]}, {"compound": "C1=C(CCN2CCOCC2)c2ccccc2/C1=C\\c1cccc2ccccc12", "note": "[Compound 31, reference compound]", "values": [{"measurement": "competition for [3H]WIN55212-2 binding (in words)", "setting": "AI-sensitive GPCRs [1]", "result": "compete"}, {"measurement": "stimulation of [35S]GTPγS binding (in words)", "setting": "AI-sensitive GPCRs [2]", "result": "stimulated"}]}, {"compound": "C1=C(CCN2CCOCC2)c2ccccc2/C1=C/c1cccc2ccccc12", "note": "[Compound 32, reference compound]", "values": [{"measurement": "competition for [3H]WIN55212-2 binding (in words)", "setting": "AI-sensitive GPCRs [1]", "result": "weakly competes"}]}, {"compound": "CC1=C(CCN2CCOCC2)c2ccccc2/C1=C\\c1cccc2ccccc12", "note": "[Compound 33, reference compound]", "values": [{"measurement": "competition for [3H]WIN55212-2 binding (in words)", "setting": "AI-sensitive GPCRs [1]", "result": "compete"}, {"measurement": "stimulation of [35S]GTPγS binding (in words)", "setting": "AI-sensitive GPCRs [2]", "result": "stimulated"}]}, {"compound": "CC1=C(CCN2CCOCC2)c2ccccc2/C1=C/c1cccc2ccccc12", "note": "[Compound 34, reference compound]", "values": [{"measurement": "competition for [3H]WIN55212-2 binding (in words)", "setting": "AI-sensitive GPCRs [1]", "result": "does not compete; also recorded: no significant competition"}]}, {"compound": "Cc1c(C(=O)c2cccc3ccccc23)c2ccccc2n1C", "note": "[JWH-042, reference compound]", "values": [{"measurement": "manner of competition for [3H]WIN55212-2 binding (biphasic / monophasic)", "setting": "AI-sensitive GPCRs [1]", "result": "biphasic"}]}, {"compound": "Cc1ccc(C(=O)c2c(C)n(C)c3ccccc23)c2ccccc12", "note": "[JWH-450, reference compound]", "values": [{"measurement": "manner of competition for [3H]WIN55212-2 binding (biphasic / monophasic)", "setting": "AI-sensitive GPCRs [1]", "result": "biphasic"}]}, {"compound": "CCn1c(C)c(C(=O)c2ccc(C)c3ccccc23)c2ccccc21", "note": "[JWH-451, reference compound]", "values": [{"measurement": "manner of competition for [3H]WIN55212-2 binding (biphasic / monophasic)", "setting": "AI-sensitive GPCRs [1]", "result": "biphasic"}, {"measurement": "pKi", "setting": "AI-sensitive GPCRs [1]; [3]", "result": 8.82}, {"measurement": "stimulation of [35S]GTPγS binding (in words)", "setting": "AI-sensitive GPCRs [2]", "result": "increases"}, {"measurement": "[35S]GTPγS response after pertussis toxin", "setting": "AI-sensitive GPCRs [2]", "result": "significantly reduced"}, {"measurement": "[35S]GTPγS response in presence of CB1R and CB2R antagonists", "setting": "AI-sensitive GPCRs [2]; SR141617 (1 μM) and SR144528 (1 μM)", "result": "insensitive; also recorded: not affected"}, {"measurement": "CB1R internalization (in words)", "setting": "human CB1R", "result": "inactive"}, {"measurement": "CB2R internalization (in words)", "setting": "human CB2R", "result": "stimulated significant CB2R internalization; also recorded: activate"}, {"measurement": "activation of mouse CB2R measured by receptor internalization", "setting": "mouse CB2R", "result": "do not activate"}]}, {"compound": "Cc1c(C(=O)NN2CCCCC2)nn(-c2ccc(Cl)cc2Cl)c1-c1ccc(Cl)cc1", "note": "[SR141617]", "values": [{"measurement": "competition for [3H]CP55940 binding (in words)", "setting": "CB1R and CB2R", "result": "failed to compete"}]}, {"compound": "Cc1c(C(=O)c2cccc3ccccc23)c2cccc3c2n1[C@@H](CN1CCOCC1)CO3", "note": "[WIN55212-2, reference compound]", "values": [{"measurement": "manner of competition for [3H]WIN55212-2 binding (biphasic / monophasic)", "setting": "AI-sensitive GPCRs [1]", "result": "biphasic"}, {"measurement": "pKi", "setting": "AI-sensitive GPCRs [1]; read-out: KiHigh, high affinity site of biphasic competition curve", "result": 10.37}, {"measurement": "pKi", "setting": "AI-sensitive GPCRs [1]; read-out: KiLow, low affinity site of biphasic competition curve", "result": 8.14}]}, {"compound": "Cc1c(C(=O)c2cccc3ccccc23)c2cccc3c2n1[C@H](CN1CCOCC1)CO3", "note": "[WIN55212–3, reference compound]", "values": [{"measurement": "competition for [3H]WIN55212-2 binding (in words)", "setting": "AI-sensitive GPCRs [1]", "result": "absence of competition"}]}, {"compound": "SR144528", "values": [{"measurement": "competition for [3H]CP55940 binding (in words)", "setting": "CB1R and CB2R", "result": "failed to compete"}]}]}
